From ChEMBL document CHEMBL4834402, “Discovery of TAK-981, a First-in-Class Inhibitor of SUMO-Activating Enzyme for the Treatment of Cancer” (J Med Chem, 2021) come the findings set out here.

Where only a bound is given, the exact number is not on record here.

The nature of experiment [1]: Inhibition of recombinant UAE (unknown origin) in presence of ATP at Km concentration by HTRF assay. Also noted: species or system Homo sapiens. On the technique in general: Time-resolved FRET reads energy transfer from a long-lived donor to a nearby acceptor.
In experiment [2] the target is T1, NEDD8 activating enzyme (Homo sapiens, UniProt Q8TBC4).
T1 sequence (Q8TBC4 whole entry): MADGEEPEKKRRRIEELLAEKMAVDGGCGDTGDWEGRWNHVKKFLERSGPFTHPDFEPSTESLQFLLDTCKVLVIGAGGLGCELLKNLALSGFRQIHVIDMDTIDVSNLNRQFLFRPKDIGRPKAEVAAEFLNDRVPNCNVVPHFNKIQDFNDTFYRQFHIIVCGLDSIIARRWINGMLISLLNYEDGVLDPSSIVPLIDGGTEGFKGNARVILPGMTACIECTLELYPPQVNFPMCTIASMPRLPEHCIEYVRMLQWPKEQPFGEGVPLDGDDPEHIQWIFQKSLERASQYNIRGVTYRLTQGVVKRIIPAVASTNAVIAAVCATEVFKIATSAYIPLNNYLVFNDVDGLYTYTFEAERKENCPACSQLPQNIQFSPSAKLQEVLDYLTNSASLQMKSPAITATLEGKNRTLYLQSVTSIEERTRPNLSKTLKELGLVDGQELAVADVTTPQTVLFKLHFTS
T1 sequence (Q13564 whole entry): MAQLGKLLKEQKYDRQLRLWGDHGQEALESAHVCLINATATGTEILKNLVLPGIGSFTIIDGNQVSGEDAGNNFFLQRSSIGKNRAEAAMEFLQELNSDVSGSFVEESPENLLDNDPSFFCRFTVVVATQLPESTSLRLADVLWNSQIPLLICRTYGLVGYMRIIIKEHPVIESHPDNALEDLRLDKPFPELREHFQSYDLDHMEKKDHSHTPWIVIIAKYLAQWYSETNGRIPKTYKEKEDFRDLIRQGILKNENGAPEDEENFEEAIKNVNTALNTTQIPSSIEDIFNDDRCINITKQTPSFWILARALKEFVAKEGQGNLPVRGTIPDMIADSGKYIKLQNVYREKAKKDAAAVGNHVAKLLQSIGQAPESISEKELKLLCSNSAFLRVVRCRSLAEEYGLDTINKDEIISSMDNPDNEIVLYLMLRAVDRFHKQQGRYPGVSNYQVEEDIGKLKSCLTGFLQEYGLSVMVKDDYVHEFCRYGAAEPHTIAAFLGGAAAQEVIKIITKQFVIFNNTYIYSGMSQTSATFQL
The experiment can be described thus: Inhibition of recombinant NAE (unknown origin) in presence of ATP at Km concentration by HTRF assay. It is filed as protein-complex assay.

Experiment [3] deals with T2, SUMO-activating enzyme (Homo sapiens, UniProt Q9UBT2). The experiment can be described thus: Inhibition of recombinant SAE (unknown origin) assessed as reduction in transfer of SUMO1 to UBC9 using SUMO1 as a substrate in presence of ATP at Km concentration by HTRF assay. Type of experiment: protein-complex assay. The method, boiled down: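 HTRF transthiolation assay measuring transfer of SUMO1 to UBC9, the E2 for SAE.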

Experiment [4] concerns the target T2, SUMO-activating enzyme. The experiment can be described thus: Inhibition of SAE in human HCT116 cells assessed as reduction in redistribution of SUMO2/3 proteins from nucleus to cytosol incubated for 4 hrs by immunofluorescence assay. Type of experiment: cell-based, HCT-116. The method, boiled down:
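HCT-116 cells exposed to compound across a concentration range for 4 h, then stained with anti-SUMO2/3 monoclonal antibody. Automated imaging scored the nuclear (inner) to cytoplasmic (outer) SUMO2/3 ratio. IC50 taken from the dose response.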

T2 sequence (Q9UBE0 whole entry): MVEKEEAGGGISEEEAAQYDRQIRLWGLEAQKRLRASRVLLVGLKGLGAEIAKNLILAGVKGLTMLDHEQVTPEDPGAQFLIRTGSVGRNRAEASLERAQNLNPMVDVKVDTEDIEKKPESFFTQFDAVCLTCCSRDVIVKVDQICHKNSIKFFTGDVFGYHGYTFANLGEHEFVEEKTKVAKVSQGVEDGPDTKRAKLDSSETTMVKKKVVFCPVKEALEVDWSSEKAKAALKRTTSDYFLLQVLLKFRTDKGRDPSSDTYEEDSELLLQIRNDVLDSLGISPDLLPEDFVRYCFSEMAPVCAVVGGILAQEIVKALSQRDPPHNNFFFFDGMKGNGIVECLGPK
T2 sequence (Q9UBT2 whole entry): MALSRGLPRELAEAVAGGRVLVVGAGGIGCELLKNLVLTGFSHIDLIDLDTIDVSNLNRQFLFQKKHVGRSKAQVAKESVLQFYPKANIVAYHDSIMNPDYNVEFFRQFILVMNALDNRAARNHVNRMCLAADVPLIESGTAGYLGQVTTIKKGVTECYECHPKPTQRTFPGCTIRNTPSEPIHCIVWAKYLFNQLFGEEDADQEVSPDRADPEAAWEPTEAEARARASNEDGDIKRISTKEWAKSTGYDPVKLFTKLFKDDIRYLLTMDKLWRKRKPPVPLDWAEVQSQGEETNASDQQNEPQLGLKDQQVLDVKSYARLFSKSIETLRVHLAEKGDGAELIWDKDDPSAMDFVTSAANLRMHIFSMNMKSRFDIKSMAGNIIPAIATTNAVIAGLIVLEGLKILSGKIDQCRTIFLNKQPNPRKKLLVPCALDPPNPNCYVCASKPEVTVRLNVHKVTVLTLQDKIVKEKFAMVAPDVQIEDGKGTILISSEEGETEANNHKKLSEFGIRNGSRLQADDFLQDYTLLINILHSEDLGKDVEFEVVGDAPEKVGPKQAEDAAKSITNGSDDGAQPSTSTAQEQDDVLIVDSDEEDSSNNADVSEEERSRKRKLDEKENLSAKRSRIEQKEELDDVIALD

In the case of `NS(=O)(=O)OC[C@H]1C[C@@H](Nc2ncncc2C(=O)c2cc(Cc3cccc(Br)c3)cs2)C[C@@H]1O`, the IC50 in experiment [1] is above 1000 nM; in experiment [2] it was 91 nM.

`NS(=O)(=O)OC[C@H]1C[C@@H](Nc2ncncc2C(=O)c2ccn(Cc3ccccc3)n2)[C@@H](F)[C@@H]1O`: the IC50 in experiment [3] amounted to 2.3 nM; in experiment [1] it was 492 nM; in experiment [2], 688 nM; in experiment [4], 260 nM.

Regarding `NS(=O)(=O)OC[C@H]1C[C@@H](Nc2ncncc2C(=O)c2ccn(Cc3ccccc3)n2)C(F)(F)[C@@H]1O`, the IC50 in experiment [3] was 3.9 nM; in experiment [1], above 1000 nM; in experiment [2] it was above 1000 nM; in experiment [4], 249 nM.

On to `CN(C)C(c1cccc(Cl)c1)c1csc(C(=O)c2cncnc2N[C@@H]2C[C@H](COS(N)(=O)=O)[C@@H](O)C2)c1` (some centres not stated), for which the IC50 in experiment [3] is 25 nM; in experiment [1] it was above 1000 nM; in experiment [2], above 1000 nM; in experiment [4], 4170 nM.

Consider `NS(=O)(=O)OC[C@H]1C[C@@H](Nc2ncncc2C(=O)c2ccn(Cc3ccccc3)c2)C[C@@H]1O`, for which the IC50 is 1.7 nM in experiment [3], above 1000 nM in experiment [1], 23 nM in experiment [2] and 30 nM in experiment [4].

In the case of `NS(=O)(=O)OC[C@H]1C[C@@H](Nc2ncncc2C(=O)c2cc(C3OCCc4c(Cl)cccc43)cs2)C[C@@H]1O` (some centres not stated), the IC50 in experiment [3] is 1.7 nM; in experiment [1] it was above 1000 nM; in experiment [2] it was 265 nM; in experiment [4] it was 76 nM.

As to `NS(=O)(=O)OC[C@H]1C[C@@H](Nc2ncncc2C(=O)c2ccn(Cc3ccccc3Cl)n2)C[C@@H]1O`, the 50% inhibitory concentration (IC50) in experiment [3] was 3.2 nM; in experiment [1], above 1000 nM; in experiment [2], 215 nM; in experiment [4], 332 nM.

`NS(=O)(=O)OC[C@H]1C[C@@H](Nc2ncncc2C(=O)c2ccn(Cc3cccc(Cl)n3)n2)C[C@@H]1O`: the 50% inhibitory concentration (IC50) in experiment [3] is 1 nM; in experiment [1], above 1000 nM; in experiment [2], 478 nM; in experiment [4], 66 nM.

Regarding `CNC(c1cccc(Cl)c1)c1csc(C(=O)c2cncnc2N[C@@H]2C[C@H](COS(N)(=O)=O)[C@@H](O)C2)c1` (some centres not stated), the concentration for half-maximal inhibition (IC50) is 3.7 nM in experiment [3], above 1000 nM in experiment [1], 956 nM in experiment [2] and 436 nM in experiment [4].

On to `NS(=O)(=O)OC[C@H]1C[C@@H](Nc2ncncc2C(=O)c2ccn(Cc3ccc(Cl)o3)n2)C[C@@H]1O`, for which the IC50 in experiment [3] is 1.1 nM; in experiment [1] it was above 1000 nM; in experiment [2], 435 nM; in experiment [4], 33 nM.

Regarding `C#Cc1cccc(Cn2ccc(C(=O)c3cncnc3N[C@@H]3C[C@H](COS(N)(=O)=O)[C@@H](O)C3)n2)c1`, the IC50 was 1.1 nM in experiment [3], above 1000 nM in experiment [1], 304 nM in experiment [2] and 22 nM in experiment [4].

With `N#Cc1sc(C(=O)c2cncnc2N[C@@H]2C[C@H](COS(N)(=O)=O)[C@@H](O)C2)cc1Cc1cccc(Cl)c1`, the IC50 in experiment [3] was 19 nM; in experiment [1], above 1000 nM; in experiment [2], above 1000 nM; in experiment [4], 6260 nM.

`NS(=O)(=O)OC[C@H]1C[C@@H](Nc2ncncc2C(=O)c2ccc(Cc3cccc(Br)c3)o2)C[C@@H]1O`: the IC50 is above 1000 nM in experiment [1] and 267 nM in experiment [2].

As for `Cc1sc(C(=O)c2cncnc2N[C@@H]2C[C@H](COS(N)(=O)=O)[C@@H](O)C2)cc1[C@H]1NCCc2ccc(Cl)cc21`, the IC50 in experiment [3] was 30 nM; in experiment [1], above 1000 nM; in experiment [2] it was 554 nM; in experiment [4], 399 nM.

`NS(=O)(=O)OC[C@H]1C[C@@H](Nc2ncncc2C(=O)c2ccn(Cc3cccc(F)c3)n2)C[C@@H]1O`: the IC50 in experiment [3] is 2.9 nM; in experiment [1], above 1000 nM; in experiment [2] it was 357 nM; in experiment [4], 515 nM.

Turning to `NS(=O)(=O)OC[C@H]1C[C@@H](Nc2ncncc2C(=O)c2cnn(Cc3ccccc3)c2)C[C@@H]1O`, the IC50 was 6.3 nM in experiment [3], above 1000 nM in experiment [1], 122 nM in experiment [2] and 2940 nM in experiment [4].

On to `NS(=O)(=O)OC[C@H]1C[C@@H](Nc2ncncc2C(=O)c2ccn(-c3ccccc3)n2)C[C@@H]1O`, for which the half-inhibitory concentration (IC50) in experiment [3] was 67 nM; in experiment [1] it was 468 nM; in experiment [2], 32 nM; in experiment [4] it was above 1000 nM.

Consider `NS(=O)(=O)OC[C@H]1C[C@@H](Nc2ncncc2C(=O)c2ccn(Cc3cccc(OC(F)(F)F)c3)n2)C[C@@H]1O`, for which the IC50 is 2.1 nM in experiment [3], above 1000 nM in experiment [1], above 1000 nM in experiment [2] and 78 nM in experiment [4].

On to `NS(=O)(=O)OC[C@H]1C[C@@H](Nc2ncncc2C(=O)c2ccn(Cc3ccc(Cl)cc3)n2)C[C@@H]1O`, for which the IC50 in experiment [3] was 5.1 nM; in experiment [1], above 1000 nM; in experiment [2] it was above 1000 nM; in experiment [4], 1880 nM.

In the case of `NS(=O)(=O)OC[C@H]1C[C@@H](Nc2ncncc2C(=O)c2cc(C3OCc4ccc(Cl)cc43)c(Cl)s2)C[C@@H]1O` (some centres not stated), the IC50 in experiment [3] was 3 nM; in experiment [1] it was above 1000 nM; in experiment [2], above 1000 nM; in experiment [4], 163 nM.

For the compound `NS(=O)(=O)OC[C@H]1C[C@@H](Nc2ncncc2C(=O)c2ccn(Cc3cccc(Br)n3)n2)C[C@@H]1O`, the IC50 in experiment [3] is 0.7 nM; in experiment [1], above 1000 nM; in experiment [2] it was 581 nM; in experiment [4] it was 49 nM.

Regarding `NC(c1cccc(Cl)c1)c1csc(C(=O)c2cncnc2N[C@@H]2C[C@H](COS(N)(=O)=O)[C@@H](O)C2)c1` (stereo in doubt; 32), the IC50 was 1.5 nM in experiment [3], above 1000 nM in experiment [1], 328 nM in experiment [2] and 1030 nM in experiment [4].

Regarding `NS(=O)(=O)OC[C@H]1C[C@@H](Nc2ncncc2C(=O)c2ccn(Cc3ccccc3)n2)[C@H](F)[C@@H]1O`, the half-maximal inhibitory concentration (IC50) in experiment [3] was 3.8 nM; in experiment [1] it was above 1000 nM; in experiment [2] it was 334 nM; in experiment [4] it was 517 nM.

For `NS(=O)(=O)OC[C@H]1C[C@@H](Nc2ncncc2C(=O)c2ccn(CC3CCCCC3)n2)C[C@@H]1O`, the IC50 was 8.2 nM in experiment [3], above 1000 nM in experiment [1], 276 nM in experiment [2] and 1610 nM in experiment [4].

`NS(=O)(=O)OC[C@H]1C[C@@H](Nc2ncncc2C(=O)c2ccn(Cc3cccc(C(F)(F)F)c3)n2)C[C@@H]1O`: the IC50 in experiment [3] is 1.1 nM; in experiment [1] it was above 1000 nM; in experiment [2], 695 nM; in experiment [4], 39 nM.

In the case of `NS(=O)(=O)OC[C@@H]1C[C@@H](Nc2ncncc2C(=O)c2ccn(Cc3ccccc3)n2)C[C@@H]1O`, the IC50 in experiment [3] was 22 nM; in experiment [1] it was above 1000 nM; in experiment [2], 806 nM; in experiment [4], above 1000 nM.

Turning to `Cc1sc(C(=O)c2cncnc2N[C@@H]2C[C@H](COS(N)(=O)=O)[C@@H](O)C2)cc1C1OCCc2ccc(Cl)cc21` (stereo in doubt; 47), the IC50 in experiment [3] amounted to 11 nM; in experiment [2], 87 nM; in experiment [4] it was 3880 nM.

For the compound `NS(=O)(=O)OC[C@H]1C[C@@H](Nc2ncncc2C(=O)c2cc(Cc3cccc(Cl)c3)cs2)C[C@@H]1O`, the IC50 was above 1000 nM in experiment [1] and 64 nM in experiment [2].

For the compound `NS(=O)(=O)OC[C@H]1C[C@@H](Nc2ncncc2C(=O)c2ccn(Cc3ccc(Cl)s3)n2)C[C@@H]1O`, the IC50 in experiment [3] is 2 nM; in experiment [1] it was above 1000 nM; in experiment [2], 353 nM; in experiment [4], 228 nM.

As to `NS(=O)(=O)OC[C@H]1C[C@@H](Nc2ncncc2C(=O)c2ccn(Cc3ccccc3)n2)[C@@H](O)[C@@H]1O`, the IC50 in experiment [3] is 27 nM; in experiment [1], above 1000 nM; in experiment [2], 748 nM; in experiment [4] it was 1530 nM.

For the compound `NS(=O)(=O)OC[C@H]1C[C@@H](Nc2ncncc2C(=O)c2cc(C3NCc4ccc(Cl)cc43)cs2)C[C@@H]1O` (some centres not stated), the IC50 is 1.6 nM in experiment [3], above 1000 nM in experiment [1], above 1000 nM in experiment [2] and 312 nM in experiment [4].

The term IC50 denotes the concentration needed to halve the response being measured.
